ChEMBL document CHEMBL3593187, “Modified quaternary ammonium salts as potential antimalarial agents” (Bioorg Med Chem, 2015)

Tests used:
[1] = Selectivity index, ratio of IC50 for HMEC1 to IC50 for chloroquine-sensitive Plasmodium falciparum D10
Summary of the method: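 Ratio of HMEC-1 IC50 (72 h MTT) to D10 IC50. […] Serial dilutions (final DMSO ≤1%), 72 h at 37 °C under 1% O2/5% CO2/94% N2. Growth read as pLDH activity (OD650). Mean of ≥3 experiments in duplicate.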

[2] = Cytotoxicity against HMEC1 assessed as inhibition of cell proliferation after 72 hrs by MTT assay; conditions: Homo sapiens, HMEC-1, 72 h
Summary of the method: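 HMEC-1 cells grown in MCDB 131 with 10% fetal calf serum, 10 ng/mL EGF, hydrocortisone, 2 mM glutamine and 20 mM Hepes. Serial compound dilutions, 72 h at 37 °C in 5% CO2, then MTT for 3 h. Formazan dissolved in SDS/DMF lysing buffer (pH 4.7), read at 550 nm (ref 650 nm). IC50 from triplicates, at least three runs.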

Plasmodium falciparum [3] = assay: Resistance index, ratio of IC50 for chloroquine-resistant Plasmodium falciparum W2 to IC50 for chloroquine-sensitive Plasmodium falciparum D10; format: functional
Summary of the method: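 Resistance index is the IC50 against W2 divided by the IC50 against D10. Each IC50 came from a 72 h pLDH growth assay (OD650) on asynchronous cultures at 1% haematocrit and 37 °C, with ≥3 independent experiments in duplicate.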

[4] = Selectivity index, ratio of IC50 for HMEC1 to IC50 for chloroquine-resistant Plasmodium falciparum W2
Summary of the method: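 Selectivity index is the IC50 on HMEC-1 divided by the IC50 on W2. HMEC-1 cells were grown in MCDB 131 with 10% FCS, EGF, hydrocortisone and Hepes, then given serial dilutions for 72 h at 37 °C in 5% CO2. MTT was added for 3 h, formazan was dissolved in SDS/DMF lysis buffer at pH 4.7, and absorbance was read at 550/650 nm. Each test was run in triplicate at least three times.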

Plasmodium falciparum [5] = assay: Antiplasmodial activity against chloroquine-sensitive Plasmodium falciparum D10 assessed as inhibition of parasite growth after 72 hrs by parasite lactate dehydrogenase assay; format: functional, organism-based; conditions: D10, 72 h
Summary of the method: (§1)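 Asynchronous P. falciparum cultures (parasitaemia 1–1.5%, 1% final haematocrit, human type A-positive erythrocytes) in RPMI 1640 with 1% AlbuMaxII, 0.01% hypoxanthine, 20 mM Hepes and 2 mM glutamine. Cultures were exposed to serial dilutions (10 mg/mL stocks in water or DMSO) for 72 h at 37 °C under 1% O2/5% CO2/94% N2. Growth was read as pLDH activity (OD650), and IC50 is the mean ± SD of ≥3 independent experiments in duplicate.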

Plasmodium falciparum [6] = assay: Antiplasmodial activity against chloroquine-resistant Plasmodium falciparum W2 assessed as inhibition of parasite growth after 72 hrs by parasite lactate dehydrogenase assay; format: functional, organism-based; conditions: W2, 72 h; summary of the method: as §1

C/C=C/C=C/C=C/C[N+](C)(CCCCCCCCCCCCCCCCCC)Cc1ccccc1.[I-] (centres undefined)
Ratio IC50 [1]: 15 | IC50 [2]: 7.02 µM | Ratio IC50 (Plasmodium falciparum [3]): 1.3 | Ratio IC50 [4]: 11 | IC50 (Plasmodium falciparum [5]): 0.45 µM | IC50 (Plasmodium falciparum [6]): 0.61 µM

C/C=C/C=C/C=C/C[N+](C)(C)CCCCCCCCCCCCCC.[I-]
Ratio IC50 [1]: 36 | IC50 [2]: 7.89 µM | Ratio IC50 (Plasmodium falciparum [3]): 2.5 | Ratio IC50 [4]: 14 | IC50 (Plasmodium falciparum [5]): 0.21 µM | IC50 (Plasmodium falciparum [6]): 0.53 µM

CCN(CC)CCCC(C)Nc1ccnc2cc(Cl)ccc12 (centres undefined) [CHLOROQUINE]
IC50 [2]: > 20 µM

C/C=C/C=C/C=C/C[N+](C)(CCCCCCCCCCCCCCCC)Cc1ccccc1 (centres undefined)
IC50 [2]: 5.99 µM | IC50 (Plasmodium falciparum [5]): > 8.63 µM | IC50 (Plasmodium falciparum [6]): > 8.63 µM

C/C=C/C=C/C=C/C[N+](C)(C)CCCCCCCCCCCCC.[I-]
Ratio IC50 [1]: 15 | IC50 [2]: 5.63 µM | Ratio IC50 (Plasmodium falciparum [3]): 1.7 | Ratio IC50 [4]: 8 | IC50 (Plasmodium falciparum [5]): 0.36 µM | IC50 (Plasmodium falciparum [6]): 0.63 µM

C/C=C/C=C/C=C/C[N+](C)(C)CCCCCCCCCCCCCCCC.[I-]
Ratio IC50 [1]: 11 | IC50 [2]: 7.07 µM | Ratio IC50 (Plasmodium falciparum [3]): 1.5 | Ratio IC50 [4]: 7 | IC50 (Plasmodium falciparum [5]): 0.62 µM | IC50 (Plasmodium falciparum [6]): 0.95 µM

C/C=C/C=C/C=C/C[N+](C)(CCCCCCCCCCCCCC)Cc1ccccc1.[I-] (centres undefined)
Ratio IC50 [1]: 102 | IC50 [2]: 23 µM | Ratio IC50 (Plasmodium falciparum [3]): 1.4 | Ratio IC50 [4]: 75 | IC50 (Plasmodium falciparum [5]): 0.22 µM | IC50 (Plasmodium falciparum [6]): 0.31 µM

C/C=C/C=C/C=C/C(=O)O
IC50 (Plasmodium falciparum [5]): > 28.4 µM | IC50 (Plasmodium falciparum [6]): > 28.4 µM

C/C=C/C=C/C=C/C[N+](C)(CCCCCCCCCCCCC)Cc1ccccc1.[I-] (centres undefined)
Ratio IC50 [1]: 24 | IC50 [2]: 21.2 µM | Ratio IC50 (Plasmodium falciparum [3]): 0.6 | Ratio IC50 [4]: 41 | IC50 (Plasmodium falciparum [5]): 0.87 µM | IC50 (Plasmodium falciparum [6]): 0.52 µM

CCCCCCCCCCCC[N+](C)(C)CCCCCCCC.[Br-]
Ratio IC50 [1]: 44 | IC50 [2]: 8.69 µM | Ratio IC50 (Plasmodium falciparum [3]): 2.5 | Ratio IC50 [4]: 18 | IC50 (Plasmodium falciparum [5]): 0.19 µM | IC50 (Plasmodium falciparum [6]): 0.48 µM

C/C=C/C=C/C=C/C[N+](C)(C)CCCCCCCCCCCC.[I-]
IC50 [2]: > 20 µM | Ratio IC50 (Plasmodium falciparum [3]): 1.1 | IC50 (Plasmodium falciparum [5]): 4.28 µM | IC50 (Plasmodium falciparum [6]): 4.71 µM

C/C=C/C=C/C=C/C[N+](C)(C)CCCCCCCCCCCCCCCCCC.[I-]
Ratio IC50 [1]: 14 | IC50 [2]: 16.7 µM | Ratio IC50 (Plasmodium falciparum [3]): 1.3 | Ratio IC50 [4]: 10 | IC50 (Plasmodium falciparum [5]): 1.15 µM | IC50 (Plasmodium falciparum [6]): 1.53 µM

C/C=C/C=C/C=C/C[N+](C)(CCCCCCCCCCCC)Cc1ccccc1.[I-] (centres undefined)
Ratio IC50 [1]: 23 | IC50 [2]: 5.9 µM | Ratio IC50 (Plasmodium falciparum [3]): 1.2 | Ratio IC50 [4]: 18 | IC50 (Plasmodium falciparum [5]): 0.25 µM | IC50 (Plasmodium falciparum [6]): 0.33 µM
